In data set [1] the target is Macrophage colony-stimulating factor 1 receptor (Homo sapiens, UniProt P07333). Briefly: Inhibition of CSF1R.
Another data set has as its system NIH3T3. Description: Antiproliferative activity against mouse 3T3 cells expressing human CSF1R after 72 hrs by Celltiter assay. Type of data set: functional. An outline of the steps: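 3T3 cells engineered with human full-length CSF-1R, seeded in phenol red-free DMEM with 0.05% BSA and incubated overnight. Treated with DMEM containing 80 ng/ml M-CSF plus insulin, transferrin and selenium at multiple compound concentrations. […] Growth read by MTS-type CellTiter 96 Aqueous One after 72 h.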

The nature of data set [2]: Half life in rat at 3 mg/kg, iv and 10 mg/kg, po. Conditions: in vivo. It counts as ADME, organism-based.
Data set [3] in a line: Bioavailability in rat at 3 mg/kg, iv and 10 mg/kg, po. As to conditions: in vivo. Type of data set: ADME, organism-based.
The nature of data set [4]: Volume of distribution at steady state in rat at 3 mg/kg, iv and 10 mg/kg, po. Type of data set: ADME, organism-based. Conditions: in vivo, read-out: Vdss.
Data set [5] is described as follows: Clearance in rat at 3 mg/kg, iv and 10 mg/kg, po. Type of data set: ADME, organism-based. As to conditions: in vivo.
The test system of data set [6] is Mus musculus. Briefly: Inhibition of phosphorylated CSF1R level in 3T3/CSF1R mutant cells xenografted nude mouse at 50 mg/kg, po after 6 hrs by ELISA. Type of data set: functional. Summed up: (§1)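 3T3 cells expressing constitutively active human mutant full-length CSF-1R (301–969) were implanted subcutaneously at 5 × 10⁶ cells in female nude mice and grown to tumors >250 mm³. After dosing, tumors were assayed for pCSF-1R by ELISA, and plasma was sampled for drug levels.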
(In general: An ELISA detects its analyte on a solid surface through an enzyme-linked reagent.)

In data set [7] the test system is Mus musculus. Description: Inhibition of phosphorylated CSF1R level in 3T3/CSF1R mutant cells xenografted nude mouse at 50 mg/kg, po after 2 hrs by ELISA. Type of data set: functional. An outline of the steps:
as §1

The structures appear in SMILES notation.

By IC50 is commonly meant the concentration at which inhibition is half-maximal. Lower therefore signals higher potency. As a reminder, the half-life is how long it takes for the measured level to halve. A low value points to fast loss. In general, bioavailability refers to dose-corrected exposure relative to a reference, in per cent. A lower bioavailability goes with poor availability. For orientation: inhibition in vivo means the change of the read-out against control, counted positive when it falls. Lower therefore signals little suppression.

Macrophage colony-stimulating factor 1 receptor, sequence (P07333 whole entry): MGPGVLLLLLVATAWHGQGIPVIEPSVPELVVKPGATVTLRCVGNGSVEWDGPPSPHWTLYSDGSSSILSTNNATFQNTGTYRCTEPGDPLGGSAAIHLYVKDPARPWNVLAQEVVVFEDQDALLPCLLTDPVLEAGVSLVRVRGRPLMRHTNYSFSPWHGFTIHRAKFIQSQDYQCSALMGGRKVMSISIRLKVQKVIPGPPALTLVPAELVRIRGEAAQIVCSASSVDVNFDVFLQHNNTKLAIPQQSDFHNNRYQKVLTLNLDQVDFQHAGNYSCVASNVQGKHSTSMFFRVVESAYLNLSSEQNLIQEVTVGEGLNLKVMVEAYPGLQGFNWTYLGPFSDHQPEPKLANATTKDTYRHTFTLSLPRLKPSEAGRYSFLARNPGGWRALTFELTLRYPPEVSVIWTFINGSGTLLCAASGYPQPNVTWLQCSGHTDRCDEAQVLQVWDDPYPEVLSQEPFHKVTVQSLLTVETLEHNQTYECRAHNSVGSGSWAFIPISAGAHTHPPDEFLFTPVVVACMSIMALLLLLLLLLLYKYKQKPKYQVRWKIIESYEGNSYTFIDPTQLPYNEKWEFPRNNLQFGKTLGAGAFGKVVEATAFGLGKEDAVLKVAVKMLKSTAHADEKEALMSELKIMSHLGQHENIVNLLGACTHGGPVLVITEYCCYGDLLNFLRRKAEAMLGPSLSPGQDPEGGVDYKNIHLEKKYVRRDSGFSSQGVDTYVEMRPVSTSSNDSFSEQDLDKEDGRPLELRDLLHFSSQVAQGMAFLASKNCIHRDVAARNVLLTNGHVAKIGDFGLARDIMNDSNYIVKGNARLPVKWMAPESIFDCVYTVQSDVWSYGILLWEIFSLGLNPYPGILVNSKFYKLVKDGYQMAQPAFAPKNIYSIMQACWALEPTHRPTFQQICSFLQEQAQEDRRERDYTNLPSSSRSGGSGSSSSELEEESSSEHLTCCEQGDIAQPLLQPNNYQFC

As for `O=C(Nc1ccc(Cl)c(C(=O)Nc2cccnc2)c1)c1ccc(Cl)c(Cl)c1`, the IC50 in data set [1] amounted to 0.003 µM. The same compound had an Activity in the data set with NIH3T3 of 0.09 µM.
`O=C(Nc1ccc(Cl)c(C(=O)Nc2cncs2)c1)c1cccc(C(F)(F)F)c1` gave a half-life in data set [2] of 1.2 h. Besides, in data set [3], the bioavailability is 40%. Besides, the Vd in data set [4] came out at 4.2 L/kg. In addition, the IC50 in data set [1] turned out to be 0.003 µM. In the data set on NIH3T3, this compound gave an Activity of 0.27 µM. The compound also came in with a clearance in data set [5] of 3.48 L/h/kg.
For the compound `Cc1cccc(C(=O)Nc2ccc(Cl)c(C(=O)Nc3cccnc3)c2)c1`, the half-life in data set [2] was 0.8 h. The compound further returned a bioavailability in data set [3] of 28%. The Vd in data set [4] is 1.3 L/kg. This compound also returned an IC50 in data set [1] of 0.01 µM. The compound also showed an Activity in the data set with NIH3T3 of 0.24 µM. The compound further came in with a clearance in data set [5] of 1.8 L/h/kg.
In the case of `Cc1ccc(NC(=O)c2cccc(C(F)(F)F)c2)cc1NC(=O)c1cccnc1`, the IC50 in data set [1] stood at 0.011 µM. In the data set with NIH3T3, this compound yielded an Activity of 2.15 µM.
The corresponding values for `Cc1ncc(NC(=O)c2cc(NC(=O)c3cccc(C(F)(F)F)c3)ccc2C)s1` are 0.01 µM and 0.11 µM.
With `Cc1ncc(NC(=O)c2cc(NC(=O)c3cc(F)cc(Cl)c3)ccc2Cl)s1`, the IC50 in data set [1] was found to be 0.011 µM. Further, in the data set on NIH3T3, the Activity was 0.13 µM.
For the compound `Cc1cc(C)cc(C(=O)Nc2ccc(Cl)c(C(=O)Nc3cnc(C)s3)c2)c1`, the results for the inhibition in vivo at 50 mg/kg in the data set with Mus musculus [6] and in the data set with Mus musculus [7] were 60% and 90%, respectively. The compound also had a half-life in data set [2] of 1.3 h. Further, the bioavailability in data set [3] was determined as 27%. Further, the Vd in data set [4] was determined as 1.2 L/kg. In data set [1], the IC50 was found to be 0.006 µM. Further, the Activity in the data set with NIH3T3 was 0.06 µM. In data set [5], this compound returned a clearance of 0.84 L/h/kg.
In turn, `O=C(Nc1ccc(Cl)c(C(=O)Nc2cccnc2)c1)c1cccc(Cl)c1` had a half-life in data set [2] of 1.1 h. Besides, in data set [3], the bioavailability is 33%. Moreover, in data set [4], the Vd was 1.4 L/kg. Further, the IC50 in data set [1] worked out at 0.01 µM. Further, the Activity in the data set with NIH3T3 came to 0.33 µM. Besides, the clearance in data set [5] came to 0.96 L/h/kg.
Consider `Cc1ncc(NC(=O)c2cc(NC(=O)c3cccc(Cl)c3)ccc2Cl)s1`, for which, in data set [2], the half-life was 0.9 h. Further, the bioavailability in data set [3] was 43%. Besides, the Vd in data set [4] is 0.9 L/kg. Besides, in data set [1], the IC50 was found to be 0.004 µM. In the data set on NIH3T3, this compound yielded an Activity of 0.18 µM. The compound also displayed a clearance in data set [5] of 0.72 L/h/kg.
As for `CC(C)c1ncc(NC(=O)c2cc(NC(=O)c3cccc(C(F)(F)F)c3)ccc2Cl)s1`, the half-life in data set [2] is 1 h. The bioavailability in data set [3] is 65%. The Vd in data set [4] was 2.2 L/kg. Besides, half-maximal inhibition in data set [1] (IC50) was put at 0.013 µM. The compound also had an Activity in the data set on NIH3T3 of 0.15 µM. Also, in data set [5], the clearance was 2.22 L/h/kg.
On to `CN(C)c1cccc(C(=O)Nc2ccc(Cl)c(C(=O)Nc3cccnc3)c2)c1`, for which the IC50 in data set [1] was 0.016 µM. In the data set with NIH3T3, this compound showed an Activity of 0.77 µM.
Consider `Cc1cc(C)cc(C(=O)Nc2ccc(C)c(C(=O)Nc3cnc(C)s3)c2)c1`, for which the IC50 in data set [1] stood at 0.004 µM. The same compound had an Activity with NIH3T3 of 0.1 µM.
Take `Cc1ncc(NC(=O)c2cc(NC(=O)c3cccc(Cl)c3)ccc2C)s1`: the IC50 in data set [1] was determined as 0.007 µM. Further, the Activity in the data set on NIH3T3 was 0.32 µM.
On the same counts, the results for `O=C(Nc1ccc(Cl)c(C(=O)Nc2cccnc2)c1)c1cccc(Br)c1` are 0.014 µM and 0.26 µM.
On the same counts, the results for `Cc1cc(C)cc(C(=O)Nc2ccc(Cl)c(C(=O)Nc3cnc(C(C)C)s3)c2)c1` are 0.031 µM and 0.11 µM.
As for `Cc1cc(C)cc(C(=O)Nc2ccc(Cl)c(C(=O)Nc3cncs3)c2)c1`, the IC50 in data set [1] turned out to be 0.003 µM. Further, the Activity with NIH3T3 was found to be 0.11 µM.
As for `CCN(CC)CCNC(=O)c1c(C)[nH]c(/C=C2\C(=O)Nc3ccc(F)cc32)c1C.O=C(O)C[C@H](O)C(=O)O` [SUNITINIB MALATE], in the data set with NIH3T3, the Activity was determined as 0.09 µM.
`O=C(Nc1ccc(Cl)c(C(=O)Nc2cccnc2)c1)c1cccc(C(F)(F)F)c1` showed a half-life in data set [2] of 1 h. The compound further yielded a bioavailability in data set [3] of 76%. The Vd in data set [4] stood at 1.5 L/kg. Further, the IC50 in data set [1] was 0.016 µM. In addition, the Activity in the data set with NIH3T3 was found to be 0.14 µM. Moreover, the clearance in data set [5] was determined as 1.2 L/h/kg.
With `O=C(Nc1ccc(Cl)c(C(=O)Nc2cncs2)c1)c1cccc(Cl)c1`, in data set [2], the half-life was 0.5 h. Besides, in data set [3], the bioavailability turned out to be 20%. For the same compound, the Vd in data set [4] was 1.8 L/kg. For the same compound, in data set [1], the IC50 came out at 0.005 µM. This compound also registered an Activity with NIH3T3 of 0.52 µM. Besides, the clearance in data set [5] amounted to 3.24 L/h/kg.
For the compound `Cc1ncc(NC(=O)c2cc(NC(=O)c3cc(F)cc(C(F)(F)F)c3)ccc2Cl)s1`, the inhibition in vivo at 50 mg/kg in the data set on Mus musculus [6] and with Mus musculus [7] was 100% in each case. This compound also had a half-life in data set [2] of 7.3 h. In data set [3], this compound yielded a bioavailability of 31%. Besides, the Vd in data set [4] is 1.4 L/kg. The same compound had an IC50 in data set [1] of 0.007 µM. For the same compound, in the data set with NIH3T3, the Activity was 0.11 µM. In data set [5], this compound had a clearance of 0.12 L/h/kg.
As to `Cc1ccc(C(=O)Nc2cccc(C(F)(F)F)c2)cc1C(=O)Nc1cccnc1`, in data set [1], inhibition was half-maximal at 6.9 µM (IC50).
Same read-out and setting: the figure for `Cc1ccc(NC(=O)c2cccc(N(C)S(C)(=O)=O)c2)cc1NC(=O)c1ccc2ncccc2c1` is 0.089 µM.
Compound `Cc1ccc(NC(=O)c2cccc(C(F)(F)F)c2)cc1C(=O)Nc1cccnc1` had a half-life in data set [2] of 1 h. The compound further showed a bioavailability in data set [3] of 40%. Moreover, the Vd in data set [4] worked out at 1 L/kg. In data set [1], this compound returned an IC50 of 0.037 µM. The compound also returned an Activity in the data set with NIH3T3 of 0.23 µM. The compound further showed a clearance in data set [5] of 0.96 L/h/kg.
`Cc1ccc(C(=O)Nc2ccc(Cl)c(C(=O)Nc3cccnc3)c2)cc1C` gave an IC50 in data set [1] of 0.005 µM. For the same compound, the Activity in the data set with NIH3T3 was 0.15 µM.
On to `O=C(Nc1ccc(Cl)c(C(=O)Nc2cccnc2)c1)c1cccc(F)c1`, for which the IC50 in data set [1] was determined as 0.025 µM. Further, in the data set with NIH3T3, the Activity turned out to be 1.64 µM.
`Cc1ccc(NC(=O)c2cccc(C(F)(F)F)c2)cc1C(=O)Nc1ccccc1`: the IC50 in data set [1] was more than 50 µM. In the data set with NIH3T3, the Activity is more than 10 µM.
On to `Cc1cc(C)cc(C(=O)Nc2ccc(Cl)c(C(=O)Nc3cccnc3)c2)c1`, for which the IC50 in data set [1] stood at 0.008 µM. The compound further had an Activity in the data set with NIH3T3 of 0.05 µM.
Compound `COc1cccc(C(=O)Nc2ccc(Cl)c(C(=O)Nc3cccnc3)c2)c1` registered an IC50 in data set [1] of 0.009 µM. The compound also gave an Activity in the data set on NIH3T3 of 0.94 µM.
The corresponding values for `O=C(Nc1ccc(Cl)c(C(=O)Nc2cnc(C3CC3)s2)c1)c1cccc(C(F)(F)F)c1` are 0.14 µM and 0.1 µM.
On the same counts, the results for `O=C(Nc1ccc(Cl)c(C(=O)Nc2cccnc2)c1)c1cc(Cl)cc(Cl)c1` are 0.003 µM and 0.13 µM.
`Cc1ccc(C(=O)Nc2cccc(C(F)(F)F)c2)cc1NC(=O)c1cccnc1` had an IC50 in data set [1] of 0.032 µM. This compound yielded an Activity in the data set with NIH3T3 of 1.34 µM.

Values taken from ChEMBL document CHEMBL1139407, “Pyridyl and thiazolyl bisamide CSF-1R inhibitors for the treatment of cancer” (Bioorg Med Chem Lett, 2008).
